The list shows a part of the results. Values without a mark were called inactive. Calls of active or inactive are those of the source.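 The calls were made as follows, unless noted: active = mean activation across triplicate tests above the threshold derived from the earlier primary screen (cut at about 5.5% in these data); inactive = the rest.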

Assay [1] has as its target Oxysterols receptor LXR-beta (Homo sapiens) (UniProt P55055). Description: nonspecific reporter activation via LXR – cell-based, luminescence, HEK293, H. contortus campaign, counter-screen for hcDAF-12 agonist project, confirmation (AID 743027;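 active = mean percent activation of the reporter above a cutoff set as the average over tested compounds plus their standard deviation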). The following applies: HEK293 Gal4-LXR tk-luc reporter, 24 h, at 6.8 µM, hits give high values, normalized: DMSO 0%, positive control 100%. An outline of the steps: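 Assay system: Gal4-LXR and tk-luc reporter transfected HEK293 cells; Compound: 6.8 µM single dose; Times: one-day compound treatment at 37 °C; Technique: One-Glo luciferase luminescence; Read-out basis: % activation relative to DMSO and positive-control wells; Benchmarks: DMSO low control, positive-control high control; Repeats: three replicates per compound.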
On the technique in general: The purpose of a counterscreen is to sort out artefacts and off-target activity.

Assay [2] deals with Nuclear hormone receptor DAF-12 (Haemonchus contortus). Description: hcDAF-12 luciferase reporter activation, retest – cell-based, luminescence, HEK293, lit1-tk-luc, triplicate, confirmation (AID 743032).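 Also: 0% = DMSO only wells and 100% = 3 µM Δ7-dafachronic acid.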 Particulars: HEK293 hcDAF-12 lit1-tk-luc reporter, at 6.8 µM, hits give high values, % of Δ7-dafachronic acid response. (Reporter assays use an easily measured gene product as a stand-in for the process of interest.)

Oxysterols receptor LXR-beta (Homo sapiens), sequence (P55055 whole entry, looked up, the tested form may be a part): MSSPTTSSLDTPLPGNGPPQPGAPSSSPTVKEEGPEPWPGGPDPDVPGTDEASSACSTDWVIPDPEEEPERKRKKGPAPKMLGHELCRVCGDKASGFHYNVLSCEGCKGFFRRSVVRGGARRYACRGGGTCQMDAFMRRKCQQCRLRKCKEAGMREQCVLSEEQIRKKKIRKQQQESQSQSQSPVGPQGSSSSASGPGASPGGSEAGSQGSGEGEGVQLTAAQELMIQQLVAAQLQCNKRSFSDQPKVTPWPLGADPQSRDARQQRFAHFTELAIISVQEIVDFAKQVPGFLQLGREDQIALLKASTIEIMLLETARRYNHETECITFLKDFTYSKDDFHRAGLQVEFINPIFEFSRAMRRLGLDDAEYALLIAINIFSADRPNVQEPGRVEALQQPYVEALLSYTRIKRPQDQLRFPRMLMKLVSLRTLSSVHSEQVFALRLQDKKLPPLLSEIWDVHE

`O=C(NC(Cc1c[nH]c2ccccc12)C(=O)O)/C(=C/c1ccco1)NC(=O)c1ccccc1` (stereo unspecified): the activation in assay [1] was 0.05%; in assay [2], 3.64%.

Regarding `O=C(COc1cccc(Cl)c1)NCc1ccccc1`, the activation in assay [1] is -0.12%; in assay [2] it was 0.38%.

Regarding `O=C(CN1CCCCC1)NC(=O)Nc1ccccc1F`, the activation in assay [1] is 0.17%; in assay [2], 1.2%.

As to `COc1ccc(-c2c3c(=O)n(C)c(=O)n(C)c3cn2-c2cccc(OC)c2)cc1`, the results for the activation in assay [1] and in assay [2] were -0.23% and 3.87%, respectively.

Regarding `CN(CC(=O)Nc1cccc(F)c1)C(=O)C1CC(=O)N(CCc2ccccc2)C1` (stereo unspecified), the values for the activation in assay [1] and in assay [2] were -0.05% and 4.2%, respectively.

In the case of `COc1ccc(C(=O)C[n+]2ccc(C)cc2)cc1`, the activation in assay [1] is -0.34%; in assay [2], 0.77%.

In the case of `CCn1cc(CN2CCN(CC(C)(C)C)C(CCO)C2)c2ccccc21` (stereo unspecified), the activation was -0.12% in assay [1] and 3.73% in assay [2].

As for `CC(C#N)OC(=O)c1cccnc1SCC(=O)Nc1ccc2c(c1)OCO2` (stereo unspecified), the figures for the activation in assay [1] and in assay [2] were 0.05% and 5.55%, respectively.

Turning to `CCCc1cc(C(=O)Nc2ccc(Cl)cn2)cs1`, the activation in assay [1] was 1.33%; in assay [2], 4.99%.

For the compound `Cc1ccc(NN=Nc2nc3c([nH]2)c(=O)n(C)c(=O)n3C)cc1`, the activation is -0.08% in assay [1] and 3.07% in assay [2].

With `Nc1ccc2[nH]c(=S)sc2c1`, the activation was 0.01% in assay [1] and 2.92% in assay [2].

With `COc1ccccc1OCC(=O)O/N=C(\N)c1ccccn1`, the activation in assay [1] was 0.86%; in assay [2], 5.68% (active).

Turning to `COc1ccc(C2=NOC(COC(=O)c3ccc4ccccc4n3)C2)cc1` (stereo unspecified), the activation in assay [1] is 0.05%; in assay [2] it was 4.94%.

On to `O=C(O)c1[nH]c2ccccc2c1C(c1cccc(O)c1)c1c(C(=O)O)[nH]c2ccccc12`, for which the figures for the activation in assay [1] and in assay [2] were -0.02% and 4.41%, respectively.

In the case of `O=C(CSC(=S)N1CCOCC1)c1ccccc1`, the results for the activation in assay [1] and in assay [2] were 1% and 5.12%, respectively.

In the case of `Cc1cccc(C(=O)N2CCc3c([nH]c4ccccc34)C2CC(C)C)n1` (stereo unspecified), the activation was 0.01% in assay [1] and 6.29% (active) in assay [2].

`O=C(OCC(=O)c1c[nH]c2ccccc12)c1cccc(O)c1`: the activation in assay [1] is 0.27%; in assay [2], 7.43% (active).

For the compound `CN1CCc2ccccc2C1Cc1ccccc1NC(=O)c1sc2ccccc2c1Cl` (stereo unspecified), the activation in assay [1] was -0.05%; in assay [2], 1.76%.

Turning to `Cc1cccc(Nc2nc(-c3ccccc3)cs2)n1`, the figures for the activation in assay [1] and in assay [2] were 1.85% and 16% (active), respectively.

Take `Cc1ccc2nc(-c3ccccc3)c(CC3CCCCC3)n2c1`: the activation in assay [1] was 0.85%; in assay [2], 9.61% (active).

Take `Cc1ccc(-c2nc3ccccc3[nH]2)cc1N`: the activation in assay [1] was 2.07%; in assay [2] it was 10.4% (active).

Regarding `c1ccc(-c2cc(-c3ccccc3)[nH]n2)cc1`, the activation in assay [1] was 1.43%; in assay [2], 15.7% (active).

For the compound `C(=N\Nc1ccc2ccccc2n1)/c1ccc2c(c1)OCO2`, the figures for the activation in assay [1] and in assay [2] were 1.28% and 4.85%, respectively.

For `Nc1ccccc1/C=N\N=C/c1ccccc1N`, the activation in assay [1] was 1.76%; in assay [2] it was 12.4% (active).

On to `CC(=O)N1CCN(c2ccccc2NC(=S)NC(=O)c2cc3ccccc3o2)CC1`, for which the activation is -0.28% in assay [1] and 1.71% in assay [2].

Consider `NC(=O)Nc1ccccc1C(=O)NCCc1ccccc1`, for which the figures for the activation in assay [1] and in assay [2] were 0.34% and 4.12%, respectively.

As to `COc1ccc(C2COC(=O)C2=N)c(NC(=O)c2ccccc2)c1` (stereo unspecified), the values for the activation in assay [1] and in assay [2] were -0.25% and 4.45%, respectively.

For the compound `COc1ccc(Nc2nc(-c3ccccc3)cs2)cc1`, the activation was 1.88% in assay [1] and 18.8% (active) in assay [2].

As for `Cn1c(=O)c(C(=O)Nc2ncccn2)c(O)c2ccccc21`, the figures for the activation in assay [1] and in assay [2] were 0.73% and 15.3% (active), respectively.

In the case of `CCCCN(C)C(=O)c1ccc2c(c1)N(CC)C(=O)c1ccccc1S2(=O)=O`, the figures for the activation in assay [1] and in assay [2] were -0.28% and 0.81%, respectively.

As to `COc1ccc(C(=O)Nc2sc(C)c(C)c2CN2CCOCC2)cc1`, the activation in assay [1] is 0.23%; in assay [2], 4.47%.

As for `CCS(=O)(=O)c1cc([N+](=O)[O-])c(Sc2ccccc2N)s1`, the values for the activation in assay [1] and in assay [2] were 0.38% and 7.39% (active), respectively.

As to `O=C(c1cc(-c2ccccc2O)on1)N1CCCC1`, the activation was 0.82% in assay [1] and 6.57% (active) in assay [2].

For `N[C@@H](Cc1ccccc1)C(=O)N1CCC(C(=O)NCC(=O)Nc2ccc(F)cc2)CC1`, the values for the activation in assay [1] and in assay [2] were -0.2% and 0.19%, respectively.

Turning to `Clc1cccc(-c2nc3nc4ccccc4nc3n2Cc2ccco2)c1`, the activation in assay [1] was 0.26%; in assay [2] it was 5.41%.

Regarding `CC(C)C(=O)Nc1ccc2c(c1)oc1ccccc12`, the activation is 0.52% in assay [1] and 5.43% in assay [2].

With `Cc1cccnc1NC(=O)Cn1c(=O)oc2ccccc21`, the activation was -0.23% in assay [1] and 1.31% in assay [2].

`Cc1c(C(=O)Nc2ccccn2)oc2ccc(Br)cc12`: the activation in assay [1] is 1.8%; in assay [2] it was 15.4% (active).

Source of the values: PubChem BioAssay.
